Test results reported in ChEMBL document CHEMBL5143722, “Antimicrobial Peptides against Multidrug-Resistant Pseudomonas aeruginosa Biofilm from Cystic Fibrosis Patients” (J Med Chem, 2022).
Calls of active or inactive are those of the source. No cut-off for these calls is given here.

Columns and labels:
[1] = tested on: Pseudomonas aeruginosa; assay: Antibiofilm activity against Pseudomonas aeruginosa clinical isolate 46 in basal medium 2 at 12.5 to 100 uM incubated for 24 hrs by resazurin staining based microtiter plate method; assay type: functional, organism-based; settings: dose 12.5-100 µM
[2] = tested on: Pseudomonas aeruginosa; assay: Induction of biofilm degradation of Pseudomonas aeruginosa clinical isolate 995 at sub MIC concentration incubated for 1 hr by crystal violet staining analysis; assay type: functional
Summary of the method: (§1)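 Bacteria at 1 × 10^6 CFU/mL in BM2 grown static at 37 °C for 24 h to form biofilm. Wells rinsed of unattached cells, then exposed for 1 h to serial peptide dilutions (1.56–50 μM). Washed, stained with 0.1% crystal violet, A590 read. Biomass given as % of untreated biofilm; no-bacteria wells as blanks. At least three biological repeats.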

[3] = tested on: Pseudomonas aeruginosa; assay: Induction of biofilm degradation of Pseudomonas aeruginosa clinical isolate 46 at sub MIC concentration incubated for 1 hr by crystal violet staining analysis; assay type: functional; summary of the method: as §1
[4] = tested on: Pseudomonas aeruginosa PAO1; assay: Induction of biofilm degradation of Pseudomonas aeruginosa PAO1 in cystic fibrosis patient sputum at 10 uM incubated for 48 hr by resazurin staining based confocal microscopy analysis
[5] = tested on: Pseudomonas aeruginosa; assay: Induction of biofilm degradation of Pseudomonas aeruginosa clinical isolate 99 at sub MIC concentration incubated for 1 hr by crystal violet staining analysis; assay type: functional; summary of the method: as §1
[6] = tested on: Pseudomonas aeruginosa; assay: Induction of biofilm degradation of Pseudomonas aeruginosa clinical isolate 59 at 50 uM incubated for 1 hr by crystal violet staining analysis relative to control; assay type: functional
Summary of the method: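 Inoculum of 1 × 10^6 CFU/mL was grown 24 h at 37 °C without agitation to form biofilm. Wells were rinsed of unattached bacteria and exposed for 1 h to serial peptide dilutions (1.56–50 μM). They were then washed, stained with 0.1% crystal violet, and read at 590 nm with no-bacteria blanks. Biomass is given as % of untreated biofilm.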

[7] = tested on: Pseudomonas aeruginosa; assay: Induction of biofilm degradation of Pseudomonas aeruginosa clinical isolate 72 at sub MIC concentration incubated for 1 hr by crystal violet staining analysis; assay type: functional; summary of the method: as §1
[8] = tested on: Pseudomonas aeruginosa; assay: Induction of biofilm degradation of Pseudomonas aeruginosa clinical isolate 25 at sub MIC concentration incubated for 1 hr by crystal violet staining analysis; assay type: functional; summary of the method: as §1
[9] = tested on: Pseudomonas aeruginosa; assay: Induction of biofilm degradation of Pseudomonas aeruginosa clinical isolate 59 at 50 uM incubated for 1 hr by crystal violet staining analysis
[10] = tested on: Pseudomonas aeruginosa; assay: Antibiofilm activity against Pseudomonas aeruginosa clinical isolate 82 in basal medium 2 at 12.5 to 100 uM incubated for 24 hrs by resazurin staining based microtiter plate method; assay type: functional, organism-based; settings: dose 12.5-100 µM
[11] = tested on: Pseudomonas aeruginosa; assay: Antibiofilm activity against Pseudomonas aeruginosa clinical isolate 24 in basal medium 2 at 12.5 to 100 uM incubated for 24 hrs by resazurin staining based microtiter plate method; assay type: functional, organism-based; settings: dose 12.5-100 µM
[12] = tested on: Pseudomonas aeruginosa; assay: Induction of biofilm degradation of Pseudomonas aeruginosa clinical isolate PAO1 at sub MIC concentration incubated for 1 hr by crystal violet staining analysis; assay type: functional; summary of the method: as §1
[13] = tested on: Pseudomonas aeruginosa; assay: Induction of biofilm degradation of Pseudomonas aeruginosa clinical isolate 629 at sub MIC concentration incubated for 1 hr by crystal violet staining analysis; assay type: functional; summary of the method: as §1
[14] = tested on: Pseudomonas aeruginosa; assay: Antibiofilm activity against Pseudomonas aeruginosa clinical isolate 25 assessed as inhibition of biofilm formation at MIC incubated for 24 hrs by crystal violet staining based microtiter plate method; assay type: functional, organism-based
Summary of the method: (§2)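 Washed overnight cultures in BM2 medium at 1 × 10^6 CFU/mL with 2-fold serial peptide dilutions in a U-bottom 96-well plate. Incubated 24 h at 37 °C without agitation. Unattached cells washed off, then 0.1% crystal violet stain read at 590 nm. No-bacteria blanks. Biomass expressed as % of untreated biofilm. At least three biological repeats.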

[15] = tested on: Pseudomonas aeruginosa; assay: Antibiofilm activity against Pseudomonas aeruginosa clinical isolate 99 assessed as inhibition of biofilm formation at MIC incubated for 24 hrs by crystal violet staining based microtiter plate method; assay type: functional, organism-based; summary of the method: as §2
[16] = tested on: Pseudomonas aeruginosa; assay: Drug resistance in Pseudomonas aeruginosa PAO1 in BM2 medium assessed as fold change in MIC
[17] = tested on: Pseudomonas aeruginosa; assay: Antibiofilm activity against Pseudomonas aeruginosa clinical isolate 995 assessed as inhibition of biofilm formation at MIC incubated for 24 hrs by crystal violet staining based microtiter plate method; assay type: functional, organism-based; summary of the method: as §2
[18] = tested on: Pseudomonas aeruginosa; assay: Antibiofilm activity against Pseudomonas aeruginosa clinical isolate 24 assessed as inhibition of biofilm formation at MIC incubated for 24 hrs by crystal violet staining based microtiter plate method; assay type: functional, organism-based; summary of the method: as §2
[19] = tested on: Pseudomonas aeruginosa; assay: Drug resistance in Pseudomonas aeruginosa clinical isolate 24 in BM2 medium assessed as fold change in MIC
[20] = Drug degradation in cystic fibrosis patient derived sputum assessed as remaining activity at 100 uM measured after 30 mins by RP-HPLC analysis; assay type: ADME, tissue-based; settings: human, read-out: Drug degradation
Summary of the method: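 Pooled CF patient sputum diluted 10-fold in Ca/Mg-free DPBS, centrifuged at 1000 rpm for 10 min. Peptide added to the supernatant at 100 μM final and held at 37 °C. Stopped with 10% HCl. Residual peptide measured by RP-HPLC on C18 with a 20–60% ACN gradient (0.1% TFA) over 50 min, as % of the unincubated mixture.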

[21] = tested on: Pseudomonas aeruginosa; assay: Antibiofilm activity against Pseudomonas aeruginosa clinical isolate 238 assessed as inhibition of biofilm formation at 1.56 uM incubated for 24 hrs by crystal violet staining based microtiter plate method; assay type: functional, organism-based; summary of the method: as §2
[22] = tested on: Pseudomonas aeruginosa; assay: Antibiofilm activity against Pseudomonas aeruginosa clinical isolate 46 in artificial sputum medium at 50 uM incubated for 24 hrs by resazurin staining based microtiter plate method; assay type: functional, organism-based
Summary of the method: (§3)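 Washed overnight culture set to OD ~0.05 in BM2, diluted 1:100 into artificial sputum medium (pH 6.9) in 24-well plates. Grown 3 days aerobically at 37 °C with agitation. Peptides (12.5–100 μM) added for 24 h with agitation. Biofilm disrupted by cellulase for 1 h at 37 °C. Resazurin 0.02% for 1–2 h, fluorescence ex 530/em 590 nm; viability as % of untreated wells.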

[23] = tested on: Pseudomonas aeruginosa; assay: Antibiofilm activity against Pseudomonas aeruginosa clinical isolate 40 assessed as inhibition of biofilm formation at 1.56 uM incubated for 24 hrs by crystal violet staining based microtiter plate method; assay type: functional, organism-based; summary of the method: as §2
[24] = tested on: Pseudomonas aeruginosa; assay: Antibiofilm activity against Pseudomonas aeruginosa clinical isolate 995 assessed as inhibition of biofilm formation at 1.56 uM incubated for 24 hrs by crystal violet staining based microtiter plate method; assay type: functional, organism-based; summary of the method: as §2
[25] = tested on: Pseudomonas aeruginosa; assay: Antibiofilm activity against Pseudomonas aeruginosa PAO1 in artificial sputum medium at 25 uM incubated for 24 hrs by resazurin staining based microtiter plate method relative to control; assay type: functional; summary of the method: as §3
[26] = tested on: Pseudomonas aeruginosa; assay: Antibiofilm activity against Pseudomonas aeruginosa PAO1 assessed as inhibition of biofilm formation at 1.56 uM incubated for 24 hrs by crystal violet staining based microtiter plate method; assay type: functional, organism-based
[27] = tested on: Pseudomonas aeruginosa; assay: Antibiofilm activity against Pseudomonas aeruginosa clinical isolate 24 assessed as inhibition of biofilm formation at 1.56 uM incubated for 24 hrs by crystal violet staining based microtiter plate method; assay type: functional, organism-based; summary of the method: as §2
[28] = tested on: Pseudomonas aeruginosa; assay: Antibiofilm activity against Pseudomonas aeruginosa clinical isolate 24 in artificial sputum medium at 100 uM incubated for 24 hrs by resazurin staining based microtiter plate method; assay type: functional, organism-based; summary of the method: as §3
[29] = tested on: Pseudomonas aeruginosa; assay: Antibiofilm activity against Pseudomonas aeruginosa clinical isolate 46 in artificial sputum medium at 100 uM incubated for 24 hrs by resazurin staining based microtiter plate method; assay type: functional, organism-based; summary of the method: as §3
[30] = tested on: Pseudomonas aeruginosa; assay: Antibiofilm activity against Pseudomonas aeruginosa clinical isolate 82 in artificial sputum medium at 50 uM incubated for 24 hrs by resazurin staining based microtiter plate method; assay type: functional, organism-based; summary of the method: as §3

Row | Compound | Activity [1] | Activity [4] | Activity [6] | Activity [10] | Activity [11] | inhibition [14] | inhibition [15] | fold change (FC) [16] | inhibition [17] | inhibition [18] | fold change (FC) [19] | other results
1 | CC(C)C[C@H](NC(=O)[C@H](CC(C)C)NC(=O)[C@H](CC(C)C)NC(=O)[C@H](CC(C)C)NC(=O)[C@H](CC(C)C)NC(=O)[C@H](CC(C)C)NC(=O)[C@H](CC(C)C)NC(=O)[C@H](CC(C)C)NC(=O)[C@H](CC(C)C)NC(=O)[C@H](CCCCN)NC(=O)[C@H](CCCCN)NC(=O)[C@@H](N)CCCCN)C(=O)N[C@@H](CCCCN)C(=O)N[C@@H](CCCCN)C(=O)N[C@@H](CCCCN)C(N)=O | Active | Active | 40% | Active | Active |  |  |  |  |  |  | Activity [2]: Active; Activity [3]: Active; Activity [5]: Active; Activity [7]: Active; Activity [8]: Active; Activity [9]: 40%; Activity [12]: Active; Activity [13]: Active
2 | CC[C@H](C)[C@H](NC(=O)[C@H](CCCCN)NC(=O)[C@H](CCC(=O)O)NC(=O)[C@H](CCCCN)NC(=O)[C@H](CO)NC(=O)[C@H](CCCCN)NC(=O)[C@H](CCCNC(=N)N)NC(=O)[C@H](Cc1ccccc1)NC(=O)[C@H](Cc1ccccc1)NC(=O)[C@H](CC(=O)O)NC(=O)CNC(=O)[C@H](CC(C)C)NC(=O)[C@@H](N)CC(C)C)C(=O)NCC(=O)N[C@@H](CCCCN)C(=O)N[C@@H](CCC(=O)O)C(=O)N[C@@H](Cc1ccccc1)C(=O)N[C@@H](CCCCN)C(=O)N[C@@H](CCCNC(=N)N)C(=O)N[C@H](C(=O)N[C@H](C(=O)N[C@@H](CCC(N)=O)C(=O)N[C@@H](CCCNC(=N)N)C(=O)N[C@H](C(=O)N[C@@H](CCCCN)C(=O)N[C@@H](CC(=O)O)C(=O)N[C@@H](Cc1ccccc1)C(=O)N[C@@H](CC(C)C)C(=O)N[C@@H](CCCNC(=N)N)C(=O)N[C@@H](CC(N)=O)C(=O)N[C@@H](CC(C)C)C(=O)N[C@H](C(=O)N1CCC[C@H]1C(=O)N[C@@H](CCCNC(=N)N)C(=O)N[C@H](C(=O)N[C@@H](CCC(=O)O)C(=O)N[C@@H](CO)C(N)=O)[C@@H](C)O)C(C)C)[C@@H](C)CC)C(C)C)[C@@H](C)CC | Active |  | 40% | Active | Active | Active | Active | <20 | Active | Active | <20 | metabolised at 0.5 h, 100 µM [20]: 100%
3 | CC(C)C[C@H](NC(=O)[C@H](CC(C)C)NC(=O)[C@H](CCCCN)NC(=O)[C@H](CC(C)C)NC(=O)[C@H](CC(C)C)NC(=O)[C@H](CCCCN)NC(=O)[C@H](CCCCN)NC(=O)[C@H](CC(C)C)NC(=O)[C@H](CC(C)C)NC(=O)[C@H](CCCCN)NC(=O)[C@H](CCCCN)NC(=O)[C@H](CC(C)C)NC(=O)[C@H](CC(C)C)NC(=O)[C@H](CCCCN)NC(=O)[C@@H](N)CC(C)C)C(N)=O |  | Active |  |  |  | Active | Active | <20 | Active | Active | <20 | inhibition [21]: Active; Activity [22]: Active; inhibition [23]: Active; inhibition [24]: Active; Activity [25]: 66.7%; inhibition [26]: Active; inhibition [27]: Active; Activity [28]: Active; Activity [29]: Active; Activity [30]: Active
